The values below come from ChEMBL document CHEMBL1130245, “Syntheses and photodynamic activities of novel trisulfonated zinc phthalocyanine derivatives” (1997).

Experiment [1] is filed under the species Mus musculus. The experiment is described as follows: Percent necrosis with EMT-6 Tumor in BALB/c mice at drug dose 2 umol kg e-1, at light dose 400 J cme-2, and at time period of 24 hr. The experiment is classed as functional. The procedure, abridged: (§1)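 Male BALB/c mice (18-22 g), depilated; 2 × 10^5 EMT-6 cells implanted intradermally on each hind thigh; used 6-8 days later (tumors 3-5 mm diameter, 2-3 mm thick). Dye in PBS given iv (2-20 µmol kg-1); 24 or 48 h later one tumor illuminated with 650-700 nm xenon-lamp light, the other left as control. Edema scored 24 h post-PDT.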

For experiment [2], the species on record is Mus musculus. Kind of experiment: Percent necrosis with EMT-6 Tumor in BALB/c mice at drug dose 5 umol kg e-1, at light dose 400 J cme-2, and at time period of 48 hr. It is filed as functional. A digest of the protocol:
as §1

Experiment [3] in a line: (§2) Light dose to inactivate 90% of mouse mammary tumor cells (EMT-6) incubated with 1 uM dye for a period of 24 hour. It is filed as functional. The procedure, abridged: (§3)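 EMT-6 mouse mammary tumor cells, 15 × 10^3 per well, were grown overnight in Waymouth's with 15% FBS and incubated at 37 °C with dye at 1 µM in Waymouth's 1% FBS (1 h for line 1, 24 h for line 2). Cells were rinsed and exposed to 660-700 nm red light at 10 mW cm-2 (1.5-30 J cm-2). MTT read at 595 nm next day; LD90 extrapolated from survival curves; 8 replicates per light dose, ≥3 experiments.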

A short description of experiment [4]: (§4) Light dose to inactivate 90% of mouse mammary tumor cells (EMT-6) incubated with 1 uM dye for a period of 1 hour. It is filed as functional. The procedure, abridged:
as §3

The subject of experiment [5] is Mus musculus. Kind of experiment: Medium edema caused with EMT-6 tumor at drug dose 2 umol kg e-1, at light dose 400 J cme-2, and at time period of 24 hr; ++ = Medium edema. It is filed as functional, organism-based. The note with it: tested as the Zn salt or complex. A digest of the protocol:
as §1

For experiment [6], the species on record is Mus musculus. The experiment is described as follows: Percent necrosis with EMT-6 Tumor in BALB/c mice at drug dose 5 umol kg e-1, at light dose 400 J cme-2, and at time period of 24 hr. The experiment is classed as functional. A digest of the protocol: as §1
Experiment [7] relates to Mus musculus. Kind of experiment: Medium edema caused with EMT-6 tumor at drug dose 5 umol kg e-1, at light dose 400 J cme-2, and at time period of 48 hr; ++ = Medium edema. The experiment is classed as functional, organism-based. The settings on record: tested as the Zn salt or complex. A digest of the protocol: as §1
The species entered for experiment [8] is Mus musculus. Kind of experiment: Percent necrosis with EMT-6 Tumor in BALB/c mice at drug dose 5 umol kg e-1, at light dose 300 J cme-2, and at time period of 24 hr. It is filed as functional. A digest of the protocol:
as §1

The species entered for experiment [9] is Mus musculus. The experiment is described as follows: Percent regression with EMT-6 Tumor in BALB/c mice at drug dose 5 umol kg e-1, at light dose 400 J cme-2, and at time period of 48 hr. It is filed as functional. A digest of the protocol:
as §1

The species named for experiment [10] is Mus musculus. The experiment is described as follows: Percent regression with EMT-6 Tumor in BALB/c mice at drug dose 2 umol kg e-1, at light dose 400 J cme-2, and at time period of 24 hr. It is filed as functional. The procedure, abridged: as §1
For experiment [11], the species on record is Mus musculus. Kind of experiment: Percent regression with EMT-6 Tumor in BALB/c mice at drug dose 5 umol kg e-1, at light dose 300 J cme-2, and at time period of 24 hr. It is filed as functional. The procedure, abridged: as §1
For experiment [12], the species on record is Mus musculus. Kind of experiment: Percent regression with EMT-6 Tumor in BALB/c mice at drug dose 5 umol kg e-1, at light dose 400 J cme-2, and at time period of 24 hr. It is filed as functional. A digest of the protocol:
as §1

For experiment [13], the species on record is Mus musculus. The description is as §2. It is filed as functional. The note with it: tested as the Zn salt or complex. The procedure, abridged:
as §3

Experiment [14] is filed under the species Mus musculus. Kind of experiment: Percent regression with EMT-6 Tumor in BALB/c mice at drug dose 5 umol kg e-1, at light dose 400 J cme-2, and at time period of 24 hr.
For experiment [15], the species on record is Mus musculus. The experiment is described as §4. It is filed as functional. The note with it: tested as the Zn salt or complex. A digest of the protocol: as §3
In experiment [16] the test system is Mus musculus. The experiment is described as follows: Light […] edema caused with EMT-6 tumor at drug dose 5 umol kg e-1, at light dose 400 J cme-2, and at time period of 24 hr; + = Light edema. The experiment is classed as functional, organism-based. The settings on record: tested as the Zn salt or complex. A digest of the protocol:
as §1

Experiment [17] deals with Mus musculus. Kind of experiment: Medium edema caused with EMT-6 tumor at drug dose 5 umol kg e-1, at light dose 400 J cme-2, and at time period of 24 hr; ++ = Medium edema. The settings on record: tested as the Zn salt or complex. The experiment is classed as functional, organism-based. The procedure, abridged: as §1
The test system of experiment [18] is Mus musculus. The experiment is described as follows: Medium edema caused with EMT-6 tumor at drug dose 2 umol kg e-1, at light dose 400 J cme-2, and at time period of 24 hr. The experiment is classed as functional, organism-based. The note with it: tested as the Zn salt or complex. A digest of the protocol:
as §1

In experiment [19] the test system is Mus musculus. Kind of experiment: Medium edema caused with EMT-6 tumor at drug dose 5 umol kg e-1, at light dose 300 J cme-2, and at time period of 24 hr.; ++ = Medium edema. It is filed as functional, organism-based. The note with it: tested as the Zn salt or complex. The procedure, abridged: as §1
Experiment [20] concerns Mus musculus. Kind of experiment: Medium edema caused with EMT-6 tumor at drug dose 2 umol kg e-1, at light dose 400 J cme-2, and at time period of 24 hr.; ++ = Medium edema. The experiment is classed as functional, organism-based. The note with it: tested as the Zn salt or complex. A digest of the protocol: as §1
In experiment [21] the test system is Mus musculus. Kind of experiment: Medium edema caused with EMT-6 tumor at drug dose 5 umol kg e-1, at light dose 400 J cme-2, and at time period of 48 hr.; ++ = Medium edema. The note with it: tested as the Zn salt or complex. It is filed as functional, organism-based. A digest of the protocol: as §1
The species entered for experiment [22] is Mus musculus. Kind of experiment: Percent necrosis with EMT-6 Tumor in BALB/c mice at drug dose 5 uMol kg e-1, at light dose 400 J cme-2, and at time period of 24 hr. It is filed as functional. A digest of the protocol: as §1
The mark [23] stands for this setting: tested as the Zn salt or complex.

In the case of `CC(C)(C)c1ccc2cc3c(cc2c1)-c1nc-3nc2[n-]c(nc3nc(nc4[n-]c(n1)c1cc(S(=O)(=O)O)ccc41)-c1cc(S(=O)(=O)O)ccc1-3)c1cc(S(=O)(=O)O)ccc21.[Zn+2]`, the Necrosis response in the experiment filed under Mus musculus [1] was 60%; in the experiment filed under Mus musculus [2], 87%; in the experiment listed under Mus musculus [6], 100%; in the experiment filed under Mus musculus [8] it was 71%. Further, the LD90 is on record as 2.5 J cm**-2 in [3] and 21 J cm**-2 in experiment [4]. For the same compound, the Edema entry in the experiment with Mus musculus [5] and in the experiment with Mus musculus [7] was “Medium edema” each time. Also, the Regression response in the experiment listed under Mus musculus [9] worked out at 87%; in the experiment filed under Mus musculus [10], 60%; in the experiment filed under Mus musculus [11], 43%; in the experiment listed under Mus musculus [12], 86%.

For the compound `O=S(=O)(O)c1ccc2c(c1)-c1nc-2nc2[nH]c(nc3nc(nc4[nH]c(n1)c1ccc(S(=O)(=O)O)cc41)-c1nc(-c4ccccc4)c(-c4ccccc4)nc1-3)c1ccc(S(=O)(=O)O)cc21`, the figures for the LD90 in the experiment filed under Mus musculus [13] and in the experiment listed under Mus musculus [15] were 19.5 J cm··-2 and above 30 J cm··-2, respectively. The Regression response in the experiment listed under Mus musculus [14] (setting [23]) was determined as 0%. For the same compound, the Necrosis response in the experiment filed under Mus musculus [6] (setting [23]) came to 25%. Besides, the Edema entry with Mus musculus [16] was “Light edema”.

Consider `O=S(=O)(O)c1ccc2c(c1)-c1nc-2nc2[n-]c(nc3nc(nc4[n-]c(n1)c1ccc(S(=O)(=O)O)cc41)-c1ccccc1-3)c1ccc(S(=O)(=O)O)cc21.[Zn+2]`, for which the LD90 in [3] was 5 J cm**-2; in [4] it was 29 J cm**-2. Besides, the Regression response in the experiment listed under Mus musculus [14] worked out at 0%. The compound also returned a Necrosis response in the experiment listed under Mus musculus [6] of 12%. Also, the Edema entry in the experiment on Mus musculus [17] is recorded as “Medium edema”.

With `CC(C)(C)c1ccc2c(c1)-c1nc-2nc2[n-]c(nc3nc(nc4[n-]c(n1)c1cc(S(=O)(=O)O)ccc41)-c1cc(S(=O)(=O)O)ccc1-3)c1cc(S(=O)(=O)O)ccc21.[Zn+2]`, the Edema entry with Mus musculus [18] and in the experiment with Mus musculus [19] was “Medium edema” each time. The Necrosis response is 50% in the experiment listed under Mus musculus [1], 37% in the experiment filed under Mus musculus [2], 100% in the experiment filed under Mus musculus [6] and 12% in the experiment filed under Mus musculus [8]. For the same compound, the LD90 is 2.5 J cm**-2 in [3] and above 30 J cm**-2 in [4]. Besides, the Regression response in the experiment listed under Mus musculus [9] came to 37%; in the experiment filed under Mus musculus [10], 33%; in the experiment listed under Mus musculus [11], 0%; in the experiment filed under Mus musculus [12] it was 90%.

For the compound `O=S(=O)(O)c1ccc2c(c1)-c1nc-2nc2[n-]c(nc3nc(nc4[n-]c(n1)c1ccc(S(=O)(=O)O)cc41)-c1ccc(S(=O)(=O)O)cc1-3)c1ccc(S(=O)(=O)O)cc21.[Zn+2]`, the Necrosis response in the experiment listed under Mus musculus [1] was found to be 12%; in the experiment listed under Mus musculus [2], 50%; in the experiment listed under Mus musculus [6], 91%. Besides, the Edema entry in the experiment on Mus musculus [20] and in the experiment with Mus musculus [21] was “Medium edema” throughout. Also, the figures for the LD90 in experiment [3] and in [4] were 14 J cm**-2 and above 30 J cm**-2, respectively. Further, the values for the Regression response in the experiment listed under Mus musculus [22], in the experiment listed under Mus musculus [9] and in the experiment listed under Mus musculus [10] were 91%, 38% and 12%, respectively.
